Calls of active or inactive are those of the source. The calls are words filed in the database; no cut-off is given here.
Tests used:
[1] = AUC (0 to infinity) in Sprague-Dawley rat blood at 30 mg/kg, po by LC-MS/MS analysis; type: ADME, organism-based; design: time infinity, dose 30 mg/kg, route oral; conditions: whole blood
How it was run: (§1)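 Adult male SD rats (n = 4/group) got a single dose of compound in distilled water, orally or by injection. Blood (100–200 µL) was drawn from the orbit at 11 time points over 24 h. Blood drug levels were measured by LC–MS/MS.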

[2] = Inhibition of CYP3A (unknown origin) up to 30 uM; type: ADME; conditions: human
[3] = Half life in Sprague-Dawley rat blood at 30 mg/kg, po by LC-MS/MS analysis; type: ADME, organism-based; design: dose 30 mg/kg, route oral; conditions: whole blood; how it was run: as §1
[4] = Apparent clearance in Sprague-Dawley rat blood at 10 mg/kg, iv by LC-MS/MS analysis; type: ADME, organism-based; design: dose 10 mg/kg, route intravenous; conditions: whole blood, read-out: CL(app) (converted); how it was run: as §1
[5] = target: Dipeptidyl peptidase 8 (Homo sapiens) (UniProt Q6V1X1); test: Inhibition of DPP8 (unknown origin) up to 10 uM
How it was run: (§2)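 Compounds were serially diluted from DMSO into 20 mM Tris pH 7.4, 20 mM KCl, 0.1 mg/mL BSA. Enzyme was pre-incubated with compound for 10 min at ambient temperature. Reaction was started with Gly-Pro-AMC (10 µM final). Fluorescence (ex 400/em 505 nm) was read kinetically for 5–10 min or at a 10 min endpoint.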

[6] = Mean residence time (0 to infinity) in Sprague-Dawley rat blood at 30 mg/kg, po by LC-MS/MS analysis; type: ADME, organism-based; design: dose 30 mg/kg, route oral; conditions: whole blood; how it was run: as §1
[7] = Apparent volume of distribution in Sprague-Dawley rat blood at 10 mg/kg, iv by LC-MS/MS analysis; type: ADME, organism-based; design: dose 10 mg/kg, route intravenous; conditions: whole blood, read-out: Vz; how it was run: as §1
[8] = Oral bioavailability in Sprague-Dawley rat at 30 mg/kg by LC-MS/MS analysis; type: ADME, organism-based; conditions: in vivo; how it was run: as §1
[9] = target: Dipeptidyl peptidase 9 (Homo sapiens) (UniProt Q86TI2); test: Inhibition of DPP9 (unknown origin) up to 10 uM; how it was run: as §2
Dipeptidyl peptidase 9 (Homo sapiens), sequence (Q86TI2 2-863 limits assumed): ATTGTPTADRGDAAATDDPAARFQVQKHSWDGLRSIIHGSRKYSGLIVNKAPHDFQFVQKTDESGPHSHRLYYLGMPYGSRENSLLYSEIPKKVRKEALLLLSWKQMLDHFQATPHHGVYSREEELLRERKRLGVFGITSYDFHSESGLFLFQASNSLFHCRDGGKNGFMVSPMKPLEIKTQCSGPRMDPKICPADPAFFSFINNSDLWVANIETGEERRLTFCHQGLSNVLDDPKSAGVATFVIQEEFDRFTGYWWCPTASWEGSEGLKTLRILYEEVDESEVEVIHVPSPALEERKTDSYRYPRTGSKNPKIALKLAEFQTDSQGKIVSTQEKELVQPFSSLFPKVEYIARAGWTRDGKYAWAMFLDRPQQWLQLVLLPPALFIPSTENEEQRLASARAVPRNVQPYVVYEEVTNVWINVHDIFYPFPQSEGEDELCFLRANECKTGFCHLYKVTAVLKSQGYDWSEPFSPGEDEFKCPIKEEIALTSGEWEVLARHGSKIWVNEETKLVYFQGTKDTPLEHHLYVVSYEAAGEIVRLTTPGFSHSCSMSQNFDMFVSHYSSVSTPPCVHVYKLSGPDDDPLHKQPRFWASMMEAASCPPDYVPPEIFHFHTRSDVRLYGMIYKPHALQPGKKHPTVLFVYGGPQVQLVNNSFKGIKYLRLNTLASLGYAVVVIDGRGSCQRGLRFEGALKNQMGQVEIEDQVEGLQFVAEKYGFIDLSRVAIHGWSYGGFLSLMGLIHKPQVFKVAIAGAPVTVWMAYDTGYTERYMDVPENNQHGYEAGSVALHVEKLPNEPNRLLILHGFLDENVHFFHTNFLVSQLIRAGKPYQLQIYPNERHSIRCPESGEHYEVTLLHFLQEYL

Dipeptidyl peptidase 8 (Homo sapiens), sequence (Q6V1X1 whole entry, looked up): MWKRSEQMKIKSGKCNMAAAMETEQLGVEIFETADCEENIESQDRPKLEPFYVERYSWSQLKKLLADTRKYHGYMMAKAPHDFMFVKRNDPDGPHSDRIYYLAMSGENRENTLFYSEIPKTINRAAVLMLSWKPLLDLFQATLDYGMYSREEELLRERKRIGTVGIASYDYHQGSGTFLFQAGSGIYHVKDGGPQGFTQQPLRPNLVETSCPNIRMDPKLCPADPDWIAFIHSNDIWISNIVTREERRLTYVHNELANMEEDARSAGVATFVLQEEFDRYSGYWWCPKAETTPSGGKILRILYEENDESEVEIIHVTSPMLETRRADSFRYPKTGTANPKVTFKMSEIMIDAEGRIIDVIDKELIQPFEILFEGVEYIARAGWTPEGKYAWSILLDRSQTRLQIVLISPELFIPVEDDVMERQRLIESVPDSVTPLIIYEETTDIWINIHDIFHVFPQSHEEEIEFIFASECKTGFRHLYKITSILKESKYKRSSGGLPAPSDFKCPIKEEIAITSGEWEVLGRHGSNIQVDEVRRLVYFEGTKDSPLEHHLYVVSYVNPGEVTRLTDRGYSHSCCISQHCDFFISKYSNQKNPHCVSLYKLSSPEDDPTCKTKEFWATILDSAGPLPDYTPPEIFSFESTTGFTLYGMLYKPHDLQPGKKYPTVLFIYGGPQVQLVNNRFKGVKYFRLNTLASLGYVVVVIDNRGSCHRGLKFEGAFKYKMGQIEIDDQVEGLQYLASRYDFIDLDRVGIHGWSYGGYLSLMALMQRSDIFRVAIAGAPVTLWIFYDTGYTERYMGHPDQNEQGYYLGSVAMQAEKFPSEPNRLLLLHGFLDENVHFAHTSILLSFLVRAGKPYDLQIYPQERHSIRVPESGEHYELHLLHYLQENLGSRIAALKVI

Row | AUC(0-inf) [1] [ng·h/mL] | inhibition (INH) [2] | half-life [3] [h] | clearance [4] [mL/min/kg] | inhibition [5] | MRT inf [6] [h] | Vd [7] [L/kg] | bioavailability [8] [%] | inhibition [9] | SMILES
1 | 25300 | Not Active | 4.9 | 16.7 | inactive | 8.3 | 4 | 82.9 | inactive | CC#CCn1c(N2CCC[C@@H](N)C2)nc2ccn(Cc3nc(C)c4ccccc4n3)c2c1=O
2 | – | – | 2 | – | – | – | – | 41 | – | N#Cc1ccccc1Cn1c(N2CCC[C@@H](N)C2)nc2c(Br)c[nH]c2c1=O
